The array DNA melting data of Ke et al. (doi:10.1101/2024.01.08.574731)

Columns and labels:
[1] = melting temperature; fluorescence melt of hairpins on a sequencing array, two-state fit, raised by 9.35 °C to match UV melts; conditions: sodium 0.088 M
Procedure, shortened: (§1)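 Bootstrapped two-state fits yielded melting temperature and folding enthalpy for library hairpins. Cy3 fluorescence, with annealed Cy3 and quencher oligos, was imaged on a sequenced MiSeq flow cell in 50 mM Na-HEPES pH 8.0, 25 mM NaCl in 2.5 °C steps up to 60 °C, and normalised to pre-quench Cy3 and to control constructs. Four replicates were combined by inverse variance, and fitted temperatures were raised by 9.35 °C to match UV melts.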

[2] = folding enthalpy; higher = less favourable; fluorescence melt of hairpins on a sequencing array, two-state fit; conditions: sodium 0.088 M
Procedure, shortened: as §1

| Sequence | Tm [1] | folding enthalpy [2] |
| --- | --- | --- |
| GGGTAACGAAAGTTCCCC (((.(((....))).))) | 50.6 °C | -27.4 kcal/mol |
| GGGTAAGGAAACTTATCC ((.((((....)))).)) | 40.1 °C | -29.2 kcal/mol |
| GGGTAAGGAAACTTGCCC (((.(((....))).))) | 50.5 °C | -36.6 kcal/mol |
| GGGTACCGAAAGGTCCC (((.(((....)))))) | 54.9 °C | -24.2 kcal/mol |
| GGGTACCGAAAGGTCCCC (((.(((....))).))) | 55.7 °C | -22.9 kcal/mol |
| GGGTACGAAAGTAGTCCC ((((((....)))..))) | 36.4 °C | -20.8 kcal/mol |
| GGGTACGAAAGTATACCC ((((((....)))..))) | 43.9 °C | -25.9 kcal/mol |
| GGGTACGAAAGTATTCCC ((((((....)))..))) | 35.5 °C | -20.4 kcal/mol |
| GGGTAGAAATACCC (((((....))))) | 47.9 °C | -23.1 kcal/mol |
| GGGTAGCCGAAAGGCCCC (((..(((....)))))) | 54 °C | -16.1 kcal/mol |
| GGGTAGCGAAAGCTTCCC (((.(((....))).))) | 56.6 °C | -36.5 kcal/mol |
| GGGTAGGGAAACCTGCCC (((.(((....))).))) | 55.7 °C | -45 kcal/mol |
| GGGTATGGAAACATGCTC (.(.(((....))).).) | 33.4 °C | -23.1 kcal/mol |
| GGGTCACCGAAAGGTCCC (((..(((....)))))) | 38.9 °C | -17.1 kcal/mol |
| GGGTCACGAAAGTGTCCC (((.(((....))).))) | 59.6 °C | -39.8 kcal/mol |
| GGGTCAGGAAACTGGTCC ((..(((....)))..)) | 39.9 °C | -30.1 kcal/mol |
| GGGTCCCGAAAGGGTCCC (((.(((....))).))) | 64.9 °C | -31 kcal/mol |
| GGGTCCGAAAGGAACCCC ((((((....)))..))) | 61.7 °C | -13.9 kcal/mol |
| GGGTCCGAAAGGAATCCC ((((((....)))..))) | 46.7 °C | -22.1 kcal/mol |
| GGGTCCGAAAGGACTCCC ((((((....)))..))) | 50.6 °C | -11 kcal/mol |
| GGGTCCGAAAGGAGGCCC ((((((....)))..))) | 50.3 °C | -18.7 kcal/mol |
| GGGTCCGGAAACGGGCTC (.(.(((....))).).) | 50.5 °C | -21.3 kcal/mol |
| GGGTCGCCGAAAGGCCCC (((..(((....)))))) | 46.4 °C | -11.1 kcal/mol |

| Sequence | Tm [1] | folding enthalpy [2] |
| --- | --- | --- |
| GGGTCGCGAAAGCGTCCC (((.(((....))).))) | 67.1 °C | -29 kcal/mol |
| GGGTCTCGAAAGAGTCCC (((.(((....))).))) | 53.8 °C | -36.9 kcal/mol |
| GGGTCTTCGAAAGAACCC (((..(((....)))))) | 40.6 °C | -29.2 kcal/mol |
| GGGTGAGGAAACTCACTC (.(((((....))))).) | 53.9 °C | -17.8 kcal/mol |
| GGGTGAGGAAACTCGCTC (.(.(((....))).).) | 38.1 °C | -21.6 kcal/mol |
| GGGTGCGAAAGCAAACCC ((((((....)))..))) | 55.9 °C | -29.3 kcal/mol |
| GGGTGCGAAAGCAAGCCC ((((((....)))..))) | 53.8 °C | -23.1 kcal/mol |
| GGGTGCGGAAACGCGCTC (.(.(((....))).).) | 57.2 °C | -16.5 kcal/mol |
| GGGTGCTCGAAAGAGCCC (((..(((....)))))) | 52.6 °C | -17.7 kcal/mol |
| GGGTGGACGAAAGTCCCC (((..(((....)))))) | 49.7 °C | -12.4 kcal/mol |
| GGGTGGGGAAACCCACTC (.(((((....))))).) | 53 °C | -16.7 kcal/mol |
| GGGTGGGGAAACCCGCTC (.(.(((....))).).) | 49.1 °C | -17.7 kcal/mol |
| GGGTGGGGAAACCCGTCC ((..(((....)))..)) | 48.8 °C | -19 kcal/mol |
| GGGTGTCGAAAGACCCC (((.(((....)))))) | 56.4 °C | -35.6 kcal/mol |
| GGGTGTCGAAAGACCCCC (((.(((....))).))) | 56.4 °C | -24.2 kcal/mol |
| GGGTGTCGAAAGACTCCC (((.(((....))).))) | 58.3 °C | -42.3 kcal/mol |
| GGGTGTGGAAACACGTCC ((..(((....)))..)) | 40.1 °C | -13.6 kcal/mol |
| GGGTTACCGAAAGGTCCC (((..(((....)))))) | 41 °C | -19.4 kcal/mol |
| GGGTTAGGAAACCAACCC (((((.(....).))))) | 45.6 °C | -33.9 kcal/mol |
| GGGTTAGGAAACTAGCCC (((.(((....))).))) | 49 °C | -24.3 kcal/mol |
| GGGTTCGAAAGAAACCC ((((((....))).))) | 54.4 °C | -34.7 kcal/mol |
| GGGTTCGAAAGAAGACCC ((((((....)))..))) | 41.8 °C | -21.2 kcal/mol |
| GGGTTCGGAAACAAACCC (((((.(....).))))) | 43 °C | -29.8 kcal/mol |

| Sequence | Tm [1] | folding enthalpy [2] |
| --- | --- | --- |
| GGGTTGAAAAACCC (((((....))))) | 55.5 °C | -29.5 kcal/mol |
| GGGTTGACGAAAGTCCCC (((..(((....)))))) | 42.5 °C | -20.6 kcal/mol |
| GGGTTGCGAAAGCATCCC (((.(((....))).))) | 59.1 °C | -34.1 kcal/mol |
| GGGTTGGGAAACCAACTC (.(((((....))))).) | 49.7 °C | -21.9 kcal/mol |
| GGGTTGGGAAACCAGCCC (((.(((....))).))) | 56 °C | -46.6 kcal/mol |
| GGGTTGGGAAACCGATCC ((.(.((....)).).)) | 40.3 °C | -16.3 kcal/mol |
| GGGTTTCCGAAAGGACCC (((..(((....)))))) | 40.6 °C | -19.3 kcal/mol |
| GGGTTTTCGAAAGAACCC (((..(((....)))))) | 43.6 °C | -31.8 kcal/mol |
| GGTAAACCGAAAGGTACC (((..(((....)))))) | 40.1 °C | -20.2 kcal/mol |
| GGTAAACGAAAGTTCACC (((.(((....))).))) | 40.4 °C | -28.6 kcal/mol |
| GGTAAACGAAAGTTGACC (((.(((....))).))) | 49.4 °C | -36.3 kcal/mol |
| GGTAACACGAAAGTGACC (((..(((....)))))) | 37.1 °C | -17.1 kcal/mol |
| GGTAACGAAAGTTAGACC ((((((....)))..))) | 33.6 °C | -13 kcal/mol |
| GGTAACGAAAGTTCGACC ((((((....)))..))) | 28 °C | -16 kcal/mol |
| GGTAACGAAAGTTGCACC ((((((....)))..))) | 35.1 °C | -14.1 kcal/mol |
| GGTAAGACGAAAGTCACC (((..(((....)))))) | 39.3 °C | -16.2 kcal/mol |
| GGTAAGCGAAAGCTAACC (((.(((....))).))) | 50.1 °C | -33.4 kcal/mol |
| GGTAAGCGAAAGCTCACC (((.(((....))).))) | 46.9 °C | -25.5 kcal/mol |
| GGTAAGGAAACTTACC ((((((....)))))) | 50.3 °C | -32.2 kcal/mol |
| GGTAAGGGAAACCTTACC (((((((....))))))) | 57.5 °C | -46.1 kcal/mol |
| GGTAAGGGAAACCTTGCC ((.((((....)))).)) | 48.3 °C | -29.6 kcal/mol |
| GGTAATCCGAAAGGAACC (((..(((....)))))) | 26 °C | -19.7 kcal/mol |
